This is a sample that favours compounds with a hit; in the whole collection about 3% have one here.
Myeloid diff MLP: compounds promoting myeloid differentiation | ER-HoxA9 myeloid progenitors, lysozyme-GFP differentiation, flow cytometry | calls only at 10 µM | 1% of 360,000 active;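 active = normalized GFP-positive differentiation at or above the plate's own cutoff, the solvent-only control mean plus 3 SD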;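 note: cells exposed to compound for four days before flow analysis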
SENP1 inh: SENP1 (human) catalytic domain inhibition. inhibition, % at 10 µM. AID 624204. recombinant SENP1 catalytic domain, CyPet-SUMO1-YPet FRET cleavage. 0.21% of 360,000 active. Q9P0U3;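 active = inhibition at least 30% at 10 µM, raw YFP signal under a set limit, fluorescence ratio 0.5 to 1.5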;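 note: 0% = enzyme with DMSO and 100% = no enzyme wells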
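Test system: human SENP1 catalytic domain; medium: Tris pH 8 buffer plus EDTA, NaCl, BME, BSA, NP40, catalase; incubation: 50 min reaction at room temperature; technique: FRET, CFP and YFP emission; controls: no-enzyme low control and enzyme-plus-DMSO high control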
Pemphigus Ab inh: inhibitors of pemphigus antibody binding to human desmoglein-3 | P32926 | DSG3-coupled beads, scFv-anti-DSG3-GFP binding, flow cytometry; active compounds read low | binding (percent of control), % at 10 µM | 0.48% of 310,000 active | AID 588358;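 active = binding more than 3 SD below its plate's average and above zero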;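 note: hits lower antibody fragment binding to DSG3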
HNF4A DNA FP: change in binding of human HNF4 alpha to DNA; HNF4a-FITC DNA binding, fluorescence polarization, 1 h; AID 1224865; P41235; activity change, % at 10 µM; 0.3% of 360,000 active; in the data active = activity change above about 30%, passing the limit was not always enough
Target sequence (P41235 whole entry, looked up): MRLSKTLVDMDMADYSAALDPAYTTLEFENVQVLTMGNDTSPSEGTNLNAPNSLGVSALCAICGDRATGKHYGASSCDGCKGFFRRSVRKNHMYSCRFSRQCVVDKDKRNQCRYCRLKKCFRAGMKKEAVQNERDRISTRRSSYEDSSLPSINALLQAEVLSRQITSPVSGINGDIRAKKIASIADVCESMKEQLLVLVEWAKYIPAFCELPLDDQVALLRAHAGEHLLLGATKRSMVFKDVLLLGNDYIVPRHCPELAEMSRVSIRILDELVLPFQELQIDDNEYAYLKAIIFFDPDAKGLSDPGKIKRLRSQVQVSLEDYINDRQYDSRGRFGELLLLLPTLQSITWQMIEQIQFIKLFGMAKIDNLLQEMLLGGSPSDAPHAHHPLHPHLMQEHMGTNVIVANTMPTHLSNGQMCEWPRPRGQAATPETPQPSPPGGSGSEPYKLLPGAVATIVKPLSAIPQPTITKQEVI
Granule exo inh: lytic granule exocytosis inhibition; 0.66% of 360,000 active; inhibition, % at 10 µM; AID 651702; TALL-104 LAMP-1 surface exposure, flow cytometry; cells stimulated with thapsigargin and PMA;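 active = inhibition above about 55%, limit read from the data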
H9c2 protect: modulators protecting cardiomyocytes from myocardial damage. H9c2 cardiomyocytes, H2O2 injury protection, ATPLite, 2 h. protection from H2O2 cell death, % at 20 µM. 0.63% of 360,000 active;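 active = compounds giving at least 50% protection of heart cells from peroxide-induced death in the single-dose screen, raw or plate-pattern-corrected value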;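 note: 0% = DMSO wells with peroxide and 100% = DMSO wells without peroxide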
SENP1 inh conf: confirmation of human SENP1 SUMO protease inhibitors. shares compounds with SENP1 inh. recombinant SENP1, CyPet-SUMO1-YPet FRET cleavage. inhibition, % at 10 µM. 34% of 520 active. AID 651678; in the data active = inhibition mostly above about 35%, no sharp cut-off; inactive = mostly below about 32%;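 note: 0% = enzyme with DMSO and 100% = no enzyme control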
SENP1 kin conf: SENP1 (human) inhibition, kinetic confirmation | shares compounds with SENP1 inh | recombinant SENP1, CyPet-SUMO1-YPet FRET kinetic cleavage | inhibition, % at 10 µM | 26% of 520 active | AID 651690; in the data active = inhibition mostly above about 32%, no sharp cut-off; inactive = mostly below about 29%;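 note: 0% = DMSO with enzyme and 100% = no enzyme substrate only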
* = called active by the depositor; i = inactive; ? = inconclusive; . = no result given.

SMILES	Myeloid diff MLP	SENP1 inh	Pemphigus Ab inh	HNF4A DNA FP	Granule exo inh	H9c2 protect	SENP1 inh conf	SENP1 kin conf
COc1ccc(NC(=O)C(c2ccnc3ccccc23)n2c(=O)c(-c3ccco3)nc3ccccc32)cc1 (centres undefined)	i	-17	.	11	5	.	.	.
COc1ccccc1Nc1ccc([N+](=O)[O-])cc1N	i	49*	95	4	-2	-6	29	17
COC(=O)[C@]12CCCCC=C1N(Cc1ccc(Cl)cc1Cl)C(=O)[C@H](CC(=O)NCc1cccs1)C2	i	1	.	0	-1	.	.	.
Cc1cccc(-c2c3c(=O)n(C)c(=O)n(C)c3c3cccnn23)c1	i	62*	102	3	-1	5	30*	28
CC1=C(C(N)=O)S(=O)(=O)c2ccccc21	i	47*	96	-5	0	-1	47*	37
OCC[C@@H]1C[C@H](O)[C@@H](O)[C@@]2(OCCCc3ccccc32)O1	i	0	97	2	27	2	.	.
Cc1ccc(S(=O)(=O)N2CCc3ccccc3C2CC(=O)O)cc1 (centres undefined)	i	1	106	0	0	-2	.	.
Cc1ccc(NC(=O)c2ccc(CN3CCN(C)CC3)cc2)cc1Nc1nccc(-c2cccnc2)n1	?	-1	104	.	.	-25	.	.
Cc1cccc(-c2noc(-c3cc4ccccc4oc3=O)n2)c1	i	51*	99	-2	-2	-16	0	6
Cc1ccc(-c2nc3ncccn3c2NC2CCCCC2)o1	i	63*	.	-3	-8	9	54*	36
COc1ccc(S(=O)(=O)NCc2ccco2)cc1NC(=O)c1ccccc1	i	1	114	-4	-5	-7	.	.
Cn1c(=O)c2c(-c3ccccc3)n(-c3ccc(N)cc3)cc2n(C)c1=O	i	45*	.	-12	-2	6	24	9
CCOC(=O)N1CCC(N2C(=O)c3ccccc3C2Nc2ccc(S(=O)(=O)N3CCOCC3)cc2)CC1 (centres undefined)	i	0	96	3	-3	1	.	.
O=C(O)c1ccc(Sc2nnc3ccccn23)c([N+](=O)[O-])c1	i	2	97	2	-2	1	.	.
O=C(Nc1nccs1)c1cc2cc(Cl)ccc2oc1=O	i	45*	109	-1	7	-5	96*	83*
Cc1cc(=O)n2nc(N3CCC(C(=O)NCc4ccccc4F)CC3)sc2n1	i	2	101	-2	-2	-1	.	.
COc1ccc(OC)c(N2CC(O)=C(c3nc4ccccc4s3)C2=N)c1	i	2	105	-5	0	-3	.	.
COC(=O)c1cc(OC)c(OC)cc1NC(=O)C1CCC(=O)N1S(=O)(=O)c1ccc(C)cc1 (centres undefined)	i	2	.	0	-1	5	.	.
C=C(C)Cn1c(-c2ccccc2)nc2ccccc21	i	2	105	1	0	-4	.	.
CN1CCC(N(C)C(=O)c2cccc(S(=O)(=O)N3CCc4ccccc43)c2)CC1	i	1	.	0	-1	7	.	.
CCN(CC)S(=O)(=O)c1ccc(N2CCOCC2)c(NC(=O)c2ccc(C#N)cc2)c1	i	36*	94	-4	0	4	0	9
Cc1nc2ccc(NS(=O)(=O)c3ccc(F)cc3F)cc2s1	i	58*	97	22	-1	-12	37*	29
COc1ccc(S(=O)(=O)NCC(=O)N(CC(=O)NCc2ccco2)Cc2ccc(F)cc2)cc1	i	-1	94	4	24	-2	.	.
CC1=NN(C(N)=S)C(=O)C1N=Nc1ccc(C)c(Br)c1 (centres undefined)	i	0	102	2	4	-8	.	.

Screening results (PubChem BioAssay)
